Mot1-301 SUMO: blocks SUMOylation pathway, rescuing yeast Mot1-301 growth; growth rescue, % at 18.8 µM; AID 2716; actives 1% (n = 320,000); S. cerevisiae Mot1-301 growth rescue, ATP luminescence, 38.5C; percent above DMSO median, 100 means doubled;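 active means every valid replicate shows activation above 250% relative to neutral control wells; inactive means the rest, any valid replicate at or below 250%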;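 further: OY570 slx delta 5 strain wells were the positive control but not used for scaling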
HIF activator: HIF pathway transcriptional activation; U2OS HRE-luciferase reporter, luminescence; normalized: DMSO 0%, desferrioxamine 100%; activation, % at 7.5 µM (by protocol); actives 0.32% (n = 300,000); AID 1910;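 active means mean activation of at least 10% of the iron chelator positive control signal, with at least half of replicates also reaching 10%; inconclusive means mean and replicate majority disagree about reaching 10%; inactive means mean and most replicates under 10%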
T cell modulator: T cell immune modulation candidate | 2C CD8+ T cell-vesicle binding, flow cytometry; stronger effect = lower value | response (vesicle binding), % at 7 µM | actives 0.068% (n = 330,000);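 active means response, share of CD8 T cells binding vesicles, and their 90th percentile fluorescence all below set limits, cut at about 80% in these data, passing the limit was not always enough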;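 further: values below 100% mean blocked vesicle binding to the CD8+ T cells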
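Benchmarks: naked versus QL9-loaded vesicles / Assay system: purified 2C TCR transgenic mouse naive CD8+ T cells / Technique: high-throughput flow cytometry with anti-B7-1 and anti-CD8 staining / Timing: Cell–vesicle co-incubation 1.5 h at 37 °C, staining 20 min on ice / Read-out: percent CD8+ FL2 mean versus row control / Probe or stimulus: QL9-loaded Drosophila micro-vesicles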
GASC-1 inh: blocks human GASC-1 demethylase activity; GST-JMJD2C(1-420) H3K9me3 demethylation, DELFIA europium; AID 2099; inhibition, % at 2.35 µM; actives 0.069% (n = 330,000); Q9H3R0;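 active means more than half of a compound's replicate wells show inhibition beyond 50%, single wells judged on their own value; inconclusive means some, but no more than half, of replicates pass 50% inhibition; inactive means no replicate passes 50% inhibition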;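 further: signal counts dimethyl H3K9 product captured on neutravidin plate; 0% = median of DMSO wells and 100% = 0.3 times that DMSO median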
Target sequence (Q9H3R0 1-420 limits assumed): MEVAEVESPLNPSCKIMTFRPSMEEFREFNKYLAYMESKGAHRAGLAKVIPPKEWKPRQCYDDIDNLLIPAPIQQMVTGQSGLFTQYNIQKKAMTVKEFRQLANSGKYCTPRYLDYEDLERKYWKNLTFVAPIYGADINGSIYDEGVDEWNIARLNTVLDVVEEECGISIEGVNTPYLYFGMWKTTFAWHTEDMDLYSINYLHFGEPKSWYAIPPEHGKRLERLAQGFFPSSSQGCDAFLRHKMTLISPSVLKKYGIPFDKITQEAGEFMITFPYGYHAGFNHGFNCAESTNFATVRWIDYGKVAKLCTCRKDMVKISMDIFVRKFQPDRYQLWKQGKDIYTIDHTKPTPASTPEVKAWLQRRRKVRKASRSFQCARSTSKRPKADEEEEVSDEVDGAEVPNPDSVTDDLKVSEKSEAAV
Yeast Mot1 SUMO: inhibits SUMO pathway, affecting Mot1-301 yeast growth | shares compounds with Mot1-301 SUMO | S. cerevisiae Mot1-301 galactose growth, ATP luminescence, 24 h; -100 = growth of slx-deleted rescue strain | growth activity, percent, % at 42 µM | 2,300 tested, under 10 active | AID 493004;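 active means Signal drops as the depositor expects, and the fitted half-maximal dose is no more than ten times the top valid tested dose; inconclusive means Poor fit, or a flat curve whose signal drops by 30% to 70%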;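 further: more negative values mean stronger growth rescue toward the control strain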
Starred values were filed as active, the others as inactive; [ ] = another dose, or the depositor's remark. Compounds with a hit are over-represented: about 1.4% of the library has one in this group of screens.

What do the screens show for `CCC(C(=O)NCc1ccncc1)c1ccccc1` (centres undefined)?
Mot1-301 SUMO: -13; HIF activator: 0; T cell modulator: 352; GASC-1 inh: 15

Results for CN1c2ccccc2-c2nc3ccccc3n2C1c1ccncc1 (centres undefined) ?
Mot1-301 SUMO: 635*; HIF activator: -3; T cell modulator: 545; GASC-1 inh: 61; Yeast Mot1 SUMO: 0

How did CCCCCCCCCCOC(=O)Cn1c(COc2ccccc2OC)[n+](C)c2ccccc21 do in these assays?
Mot1-301 SUMO: 835*; HIF activator: 1; T cell modulator: 113; GASC-1 inh: 11; Yeast Mot1 SUMO: 0

Results for Cc1c(C(=O)Nc2ccccc2)cnn1-c1ccccc1 ?
Mot1-301 SUMO: 38; HIF activator: 3; T cell modulator: 194; GASC-1 inh: 5

How did COc1ccccc1NC(=O)Nc1ccccc1N1CCOCC1 do in these assays?
Mot1-301 SUMO: -13; HIF activator: 0; T cell modulator: 241; GASC-1 inh: 2

What do the screens show for `CC(C)C(=O)NCCSc1c[nH]c2ccccc12`?
Mot1-301 SUMO: 598*; HIF activator: 0; T cell modulator: 390; GASC-1 inh: -14; Yeast Mot1 SUMO: 0

How did CN(Cc1ccccc1)S(=O)(=O)CCNC(=O)c1ccc2c(c1)OCO2 do in these assays?
HIF activator: 0; T cell modulator: 548; GASC-1 inh: -10

How did CCOC(=O)c1oc2nc(CC(C)C)c3c(c2c1N)CCCC3 do in these assays?
Mot1-301 SUMO: 138; HIF activator: 0; T cell modulator: 244; GASC-1 inh: 0

Results for CN(C)C(=O)CCN1CCOCC1 ?
Mot1-301 SUMO: 560*; T cell modulator: 282; GASC-1 inh: 6; Yeast Mot1 SUMO: -1

How did NC(=O)COC(=O)c1ccccc1Oc1ccccc1 do in these assays?
Mot1-301 SUMO: -1; HIF activator: 0; T cell modulator: 549; GASC-1 inh: -3

What do the screens show for `Cc1cc(C)c2c3c(sc2n1)C(=O)N(c1ccccc1C)CC(=O)N3`?
Mot1-301 SUMO: 20; HIF activator: 0; T cell modulator: 268; GASC-1 inh: -1

How did CC(=O)Nc1cccc(OCC(O)Cn2c(C)nc3ccccc32)c1 (centres undefined) do in these assays?
Mot1-301 SUMO: 655*; HIF activator: 0; T cell modulator: 765; GASC-1 inh: 6; Yeast Mot1 SUMO: 0

Results for Cc1c(C(=O)N(C)Cc2nc3ccccc3c(=O)[nH]2)oc2ccccc12 ?
Mot1-301 SUMO: -8; T cell modulator: 337; GASC-1 inh: 5

Results for O=C(CN1CCN(c2nc(-c3ccccc3)cs2)CC1)NNC(=O)c1ccc(Br)cc1 ?
Mot1-301 SUMO: 656*; HIF activator: 0; GASC-1 inh: 1; Yeast Mot1 SUMO: 2

How did CCOc1ccccc1NC(=O)CSc1nc(N)c(C#N)cc1C#N do in these assays?
Mot1-301 SUMO: active; HIF activator: 0; T cell modulator: 978; GASC-1 inh: 3; Yeast Mot1 SUMO: 1

What do the screens show for `O=C(O)CCc1ccc(-c2ccc(Cl)cc2)n1NC(=O)c1ccc(O)cc1`?
Mot1-301 SUMO: -3; HIF activator: 0; T cell modulator: 420; GASC-1 inh: -4

What do the screens show for `O=C1CC(SC2=NCCS2)C(=O)N1c1cccc(Cl)c1Cl` (centres undefined)?
Mot1-301 SUMO: 8; HIF activator: 0; T cell modulator: 334; GASC-1 inh: -22

What do the screens show for `COc1ccc(CCNC(=O)/C=C/c2ccco2)cc1OC`?
Mot1-301 SUMO: -5; HIF activator: 0; T cell modulator: 755; GASC-1 inh: -20

How did CC(=O)Nc1ccc(C(=S)NCCCO)cc1 do in these assays?
Mot1-301 SUMO: 12; HIF activator: -1; T cell modulator: 696; GASC-1 inh: 11

How did Cc1cccc(C)c1NC(=O)C1(N(Cc2ccco2)C(=O)CC2NC(=O)NC2=O)CCCCC1 (centres undefined) do in these assays?
Mot1-301 SUMO: 413*; HIF activator: 0; T cell modulator: 320; GASC-1 inh: -8; Yeast Mot1 SUMO: 0

How did COC(=O)c1cc(S(=O)(=O)NCc2ccc3c(c2)OCO3)cn1C do in these assays?
Mot1-301 SUMO: -15; HIF activator: -1; T cell modulator: inactive; GASC-1 inh: 10

Assay outcomes: PubChem BioAssay, several laboratories
